Assay [1] addresses T1, Tubulin (Bos taurus, UniProt Q6B856+Q862L2+Q862F3). Put plainly: Compound was evaluated for the inhibition of tubulin polymerization without pre-incubation. It is filed as functional. The procedure, abridged:
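Drug, tubulin and the GTP needed for polymerization were all mixed before the reaction mixtures were incubated at 37 °C, with no drug–tubulin preincubation. IC50 is the drug concentration inhibiting polymerization, given ± SD from at least three experiments per compound.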

The test system of assay [2] is Burkitts lymphoma cell. The assay can be described thus: Growth inhibition on human burkitt lymphoma cells after 36 h. The class given is functional, cell-based.
The subject of assay [3] is HCT-8. Put plainly: Cytotoxicity against human solid tumor Colon carcinoma HCT-8 cell line. The class given is functional. To be noted: read-out: ED50 (the source's name).
Assay [4] concerns RPMI-7951. Put plainly: cells. To be noted: Homo sapiens, read-out: ED50 (the source's name). The class given is functional.
In assay [5] the target is T1, Tubulin. Put plainly: Inhibition of tubulin polymerization with preincubation for 15 minutes at 37 degree Centigrade prior to addition of the GTP required for polymerization. The class given is functional.
The test system of assay [6] is P388. Put plainly: (§1) Cytotoxicity against murine P388 leukemia cell line. It is filed as functional. To be noted: Mus musculus, read-out: ED50 (the source's name).
Assay [7] relates to A549. The assay can be described thus: Cytotoxicity against human solid tumor lung carcinoma A549 cell line. It is filed as functional. The note with it: read-out: ED50 (the source's name).
The subject of assay [8] is TE-671. Put plainly: Cytotoxicity against human central nervous system carcinoma TE671 cell line. To be noted: read-out: ED50 (the source's name). The class given is functional.
Assay [9] addresses Tubulin (Bos taurus) (UniProt Q6B856+Q862L2+Q862F3). To be noted: at 5 µM.
Assay [10] concerns KB. The assay can be described thus: Cytotoxicity against human solid tumor nasopharyngeal carcinoma KB cell line. The note with it: read-out: ED50 (the source's name). The class given is functional.
Assay [11] relates to P388. Described as §1. The class given is functional, Homo sapiens. To be noted: Mus musculus, read-out: ED50 (the source's name).
The target of assay [12] is T1, Tubulin. Put plainly: Evaluated for the inhibition of tubulin polymerization without pre-incubation. The class given is functional.

Bounds are passed on as bounds.

In turn, `COc1cc2c(cc1O)CCc1cc(OC)c(OC)c(OC)c1-2` registered an IC50 in assay [1] greater than 100000 nM.

In the case of `COc1cc2c(c(OC)c1OC)-c1ccc(SC)c(=O)cc1[C@@H](COC(=O)c1ccc([N+](=O)[O-])cc1)C2`, the IC50 is 20 nM in assay [2] and 6600 nM in assay [5]. For the same compound, the EC50 is 5670 nM in assay [3]; 114 nM in [4]; 10 nM in [6]; 4280 nM in [7]; 10 nM in assay [8]; 13 nM in assay [10]. The inhibition in assay [9] amounted to 78%.

Take `COc1cc2c(c(OC)c1OC)-c1ccc(SC)c(=O)cc1[C@@H](COC(=O)c1cccc(C#N)c1)C2`: the EC50 in [3] was determined as 5780 nM; in [4], 629 nM; in [6] it was 99 nM; in [7], 8220 nM; in [8], 1530 nM; in [10] it was 139 nM. The IC50 in assay [5] was greater than 40000 nM. In addition, in assay [9], the inhibition was found to be 0%.

In turn, `COc1cc2c(c(OC)c1OC)-c1ccc(OC)c(=O)cc1[C@@H](NC(C)=O)CC2` [COLCHICINE] yielded an IC50 in assay [2] of 50 nM. In addition, the EC50 came out at 175 nM in assay [3]; 1 nM in assay [4]; 18 nM in [7]; 1 nM in [8]; 2 nM in [10]; 100 nM in [11].

As to `COc1cc2c(c(OC)c1OC)-c1ccc(SC)c(=O)cc1[C@@H](COC(=O)c1cccc([N+](=O)[O-])c1)C2`, the figures for the IC50 in [2] and in assay [5] were 600 nM and greater than 40000 nM, respectively. Further, the EC50 in assay [3] worked out at 19 nM; in [4], 1090 nM; in [6], 1050 nM; in assay [7], 1470 nM; in assay [8], 936 nM; in assay [10] it was 1050 nM. For the same compound, in assay [9], the inhibition was 0%.

For the compound `COc1cc2c(c(OC)c1OC)-c1ccc(SC)c(=O)cc1[C@@H](COC(=O)c1ccc(F)cc1)C2`, the EC50 in assay [3] worked out at 1970 nM; in assay [4], 926 nM; in assay [6], 81 nM; in assay [7], 1570 nM; in [8] it was 1250 nM; in assay [10], 1070 nM. In assay [5], this compound yielded an IC50 greater than 40000 nM. Besides, the inhibition in assay [9] stood at 0%.

As for `COc1cc2c(c(OC)c1OC)-c1ccc(SC)c(=O)cc1[C@@H](COC(=O)c1cccc(F)c1)C2`, the EC50 is 161 nM in assay [3]; 100 nM in [4]; 141 nM in assay [6]; 80 nM in [7]; 0.02 nM in [8]; 110 nM in assay [10]. The same compound registered an IC50 in assay [5] greater than 40000 nM. Moreover, in [9], the inhibition came out at 0%.

Consider `CCCC(=O)OC[C@H]1Cc2cc(OC)c(OC)c(OC)c2-c2ccc(SC)c(=O)cc21`, for which the EC50 in assay [3] is 3040 nM; in assay [4], 0.022 nM; in assay [6], 0.09 nM; in assay [7], 1370 nM; in assay [8], 23 nM; in [10] it was 0.13 nM. This compound returned an IC50 in [5] of 4500 nM. In addition, the inhibition in assay [9] is 46%.

As to `COc1ccc(C(=O)OC[C@H]2Cc3cc(OC)c(OC)c(OC)c3-c3ccc(SC)c(=O)cc32)cc1`, the EC50 was 3280 nM in assay [3]; 806 nM in assay [4]; 138 nM in assay [6]; greater than 10 µg/mL in [7]; 2 nM in [8]; 806 nM in assay [10]. The IC50 in [5] is greater than 40000 nM. Also, in assay [9], the inhibition was determined as 0%.

With `COc1cc2c(c(OC)c1OC)-c1ccc(SC)c(=O)cc1[C@@H](COC(=O)c1ccc(Br)cc1)C2`, the EC50 in assay [3] amounted to 9200 nM; in [4], 110 nM; in assay [6], 110 nM; in assay [7], 17000 nM; in assay [8], 129 nM; in [10], 92 nM. Further, the IC50 in assay [5] is greater than 40000 nM. In [9], this compound showed an inhibition of 2%.

With `COc1cc2c(c(OC)c1OC)-c1ccc(SC)c(=O)cc1[C@@H](COC(=O)c1ccccc1F)C2`, the EC50 in assay [3] was 6400 nM; in assay [4] it was 40 nM; in assay [6], 12 nM; in assay [7], 140 nM; in [8], 129 nM; in assay [10], 110 nM. Further, the IC50 in [5] amounted to 3000 nM; in assay [12] it was 3800 nM. The compound also showed an inhibition in assay [9] of 91%.

For the compound `C=C1Cc2cc(OC)c(OC)c(OC)c2-c2ccc(SC)c(=O)cc21`, the EC50 in assay [3] came out at 196 nM; in assay [4], 0.084 nM; in assay [6], 22 nM; in assay [7] it was 252 nM; in assay [8], 0.084 nM; in assay [10], 140 nM. The concentration for half-maximal inhibition (IC50) came out at 2400 nM in assay [5] and 2800 nM in assay [12]. In addition, the inhibition in assay [9] came to 91%.

Regarding `CCC(=O)OC[C@H]1Cc2cc(OC)c(OC)c(OC)c2-c2ccc(SC)c(=O)cc21`, the EC50 is 162 nM in assay [3]; 0.093 nM in assay [4]; 8 nM in [6]; 220 nM in assay [7]; 0.12 nM in [8]; 93 nM in assay [10]. For the same compound, the half-maximal inhibitory concentration (IC50) in assay [5] was determined as 3400 nM. Moreover, in [9], the inhibition turned out to be 83%.

Regarding `COc1cc2c(c(OC)c1OC)-c1ccc(SC)c(=O)cc1[C@@H](COC(C)=O)C2`, the EC50 came to 5710 nM in assay [3]; 144 nM in [4]; 96 nM in assay [6]; 1940 nM in assay [7]; 1320 nM in assay [8]; 132 nM in assay [10]. The IC50 in assay [5] worked out at 3400 nM. Besides, in assay [9], the inhibition came out at 56%.

Regarding `CC(C)n1cnc2c(Nc3ccc(Br)cc3)nc(N3CCC[C@@H]3CO)nc21`, the IC50 in assay [2] turned out to be 60 nM; in [5], 3600 nM; in assay [12], 3700 nM. Also, the EC50 in assay [3] was determined as 160 nM; in assay [4] it was 134 nM; in [6], 144 nM; in assay [7], 240 nM; in assay [8], 26 nM; in assay [10] it was 144 nM. Moreover, in [9], the inhibition came to 53%.

On to `CCOC(=O)OC[C@H]1Cc2cc(OC)c(OC)c(OC)c2-c2ccc(SC)c(=O)cc21`, for which the EC50 was determined as 179 nM in [3]; 0.001 nM in assay [4]; 16 nM in [6]; 0.001 nM in assay [7]; 0.001 nM in [8]; 11 nM in assay [10]. Further, the IC50 in assay [5] came to 3700 nM; in [12] it was 4300 nM. Besides, in assay [9], the inhibition turned out to be 60%.

Compound `COc1cc2c(ccc3cc(OC)c(OC)c(OC)c32)cc1O` had an IC50 in assay [1] of 100000 nM.

Broadly, the IC50 is the point on the concentration scale where inhibition reaches its midpoint. A higher IC50 goes with a need for much substance. Usually inhibition stands for the percentage by which the read-out fell short of the control. A higher inhibition goes with strong suppression.
